Laboratory results taken from ChEMBL document CHEMBL3877241 (J Med Chem, 2016).

Legend:
[1] = Antiproliferative activity against human MDA-MB-231 cells after 72 hrs by MTT assay; type: functional, cell-based; settings: MDA-MB-231, 72 h
[2] = Antiproliferative activity against human Jurkat cells; type: functional, cell-based
[3] = molecular target: Mitogen-activated protein kinase 10 (Homo sapiens, UniProt P53779); assay: Inhibition of full length human MAPK10 (V28 to Q422 residues) expressed in mammalian expression system by KINOMEScan assay
MOLM-14 [4] = assay: Induction of apoptosis in human MOLM14 cells assessed as live cells at 1.5 uM after 48 hrs by Annexin-V FITC/propidium iodide staining based flow cytometry (reference value: 94 to 94.1%); type: functional
[5] = molecular target: Histone deacetylase 4 (Homo sapiens) (UniProt P56524); assay: Inhibition of human recombinant N-terminal GST-tagged C-terminal His-tagged HDAC4 (627 to 1084 residues) expressed in insect cells at 10 uM preincubated with enzyme followed by acetyl-Lys(trifluoroacetyl)-AMC substrate addition measured after 2 hrs by fluorescence assay relative to control
Method in brief: (§1)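 HDAC enzyme in 50 mM Tris-HCl pH 8.0, 137 mM NaCl, 2.7 mM KCl, 1 mM MgCl2 was pre-incubated with compound dosed from DMSO. The reaction was started with the class IIa substrate acetyl-Lys(trifluoroacetyl)-AMC and run 2 h at 30 °C. Developer with trichostatin A stopped it, and fluorescence (Ex/Em 360/460 nm) was read at plateau. Single test concentration 10 µM.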

cells = type: functional, cell-based; settings: Homo sapiens, HEL 92.1.7, 36 h
[6] = Antiproliferative activity against human KHYG cells after 48 hrs by CellTiter-Glo assay; type: functional, cell-based
[7] = molecular target: Mast/stem cell growth factor receptor Kit (Homo sapiens, UniProt P10721, T670I/V559D); assay: Inhibition of human KIT (Y545 to D952 residues) V559D/T670I double mutant expressed in bacterial expression system by KINOMEScan assay
[8] = Antiproliferative activity against human NKYS cells after 48 hrs by CellTiter-Glo assay; type: functional, cell-based
[9] = Antiproliferative activity against mouse TAMH cells after 24 hrs by CellTiter-Glo assay; type: ADME, cell-based
[10] = Antiproliferative activity against human KMS-12-BM cells after 48 hrs by CellTiter-Glo assay; type: functional, cell-based
[11] = molecular target: Mitogen-activated protein kinase 8 (Homo sapiens, UniProt P45983); assay: Inhibition of full length human MAPK8 (M1 to Q384 residues) expressed in mammalian expression system assessed as residual activity at 100 nM by KINOMEScan assay relative to control
Method in brief: (§2)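 DiscoveRx KINOMEscan competition binding against ATP sites in a 97-kinase panel, with compound at 100 nM. Binding reported as % of control.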

[12] = molecular target: Non-receptor tyrosine-protein kinase TYK2 (Homo sapiens, UniProt P29597); assay: Inhibition of human TYK2 (V877 to C1187 residues) expressed in mammalian expression system assessed as residual activity at 100 nM by KINOMEScan assay relative to control
Method in brief: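 DiscoveRx competition-binding panel of 97 kinases, measuring binding to the kinase ATP site rather than catalytic turnover. The test compound was run at a single 100 nM concentration. Results are given as % of control binding.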

MOLM-14 [13] = assay: Induction of apoptosis in human MOLM14 cells assessed as necrotic cells at 3 uM after 48 hrs by Annexin-V FITC/propidium iodide staining based flow cytometry (reference value: 0.1%); type: functional
Method in brief: (§3)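 MOLM-14 cells treated 48 h at the stated concentrations; doxorubicin as positive control. Stained with Annexin V-FITC and propidium iodide and analysed by flow cytometry (at least 10,000 events). Gated quadrants: Annexin V−/PI− viable, Annexin V+/PI− early apoptotic, Annexin V+/PI+ late apoptotic.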

MOLM-14 [14] = assay: Induction of apoptosis in human MOLM14 cells assessed as late apoptotic cells at 3 uM after 48 hrs by Annexin-V FITC/propidium iodide staining based flow cytometry (reference value: 2.1 to 2.2%); type: functional; method in brief: as §3
[15] = molecular target: Tyrosine-protein kinase JAK3 (Homo sapiens) (UniProt P52333); assay: Inhibition of human JAK3 JH1 catalytic domain (I781 to S1124 residues) expressed in mammalian expression system assessed as residual activity at 100 nM by KINOMEScan assay relative to control; method in brief: as §2
MOLM-14 [16] = assay: Induction of apoptosis in human MOLM14 cells assessed as late apoptotic cells at 0.75 uM after 48 hrs by Annexin-V FITC/propidium iodide staining based flow cytometry (reference value: 2.1 to 2.2%); type: functional; method in brief: as §3
[17] = molecular target: Histone deacetylase 5 (Homo sapiens) (UniProt Q9UQL6); assay: Inhibition of human recombinant C-terminal His-tagged HDAC5 (656 to 1122 residues) expressed in insect cells at 10 uM preincubated with enzyme followed by acetyl-Lys(trifluoroacetyl)-AMC substrate addition measured after 2 hrs by fluorescence assay relative to control; method in brief: as §1
MOLM-14 [18] = assay: Induction of apoptosis in human MOLM14 cells assessed as live cells at 0.75 uM after 48 hrs by Annexin-V FITC/propidium iodide staining based flow cytometry (reference value: 94 to 94.1%); type: functional; method in brief: as §3
MOLM-14 [19] = assay: Induction of apoptosis in human MOLM14 cells assessed as live cells at 3 uM after 48 hrs by Annexin-V FITC/propidium iodide staining based flow cytometry (reference value: 94 to 94.1%); type: functional; method in brief: as §3
MOLM-14 [20] = assay: Induction of apoptosis in human MOLM14 cells assessed as early apoptotic cells at 0.75 uM after 48 hrs by Annexin-V FITC/propidium iodide staining based flow cytometry (reference value: 3.6 to 3.7%); type: functional; method in brief: as §3
MOLM-14 [21] = assay: Induction of apoptosis in human MOLM14 cells assessed as early apoptotic cells at 1.5 uM after 48 hrs by Annexin-V FITC/propidium iodide staining based flow cytometry (reference value: 3.6 to 3.7%); type: functional
[22] = Apparent intrinsic clearance in rat liver microsomes at 3 uM preincubated for 5 mins followed by NADPH addition measured after 45 mins by LC-MS/MS analysis; type: ADME; settings: read-out: CLH(app)
Method in brief: (§4)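 Male and female rat liver microsomes (0.3 mg protein/mL final) with compound at 3 μM final in 0.1 M phosphate buffer pH 7.4. Preincubated 5 min at 37 °C, then started with NADPH (1 mM final). Sampled at 0, 5, 10, 15, 30 and 45 min and quenched with cold acetonitrile containing internal standard. Read by LC-MS/MS; run in triplicate; midazolam (3 μM) as positive control.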

[23] = Half life in rat liver microsomes at 3 uM preincubated for 5 mins followed by NADPH addition by LC-MS/MS analysis; type: ADME; method in brief: as §4
[24] = Therapeutic index, ratio of IC50 for mouse TAMH cells to IC50 for human cancer cells; settings: cancer cell lines

Mitogen-activated protein kinase 8, sequence (P45983 whole entry, the tested form may be a part): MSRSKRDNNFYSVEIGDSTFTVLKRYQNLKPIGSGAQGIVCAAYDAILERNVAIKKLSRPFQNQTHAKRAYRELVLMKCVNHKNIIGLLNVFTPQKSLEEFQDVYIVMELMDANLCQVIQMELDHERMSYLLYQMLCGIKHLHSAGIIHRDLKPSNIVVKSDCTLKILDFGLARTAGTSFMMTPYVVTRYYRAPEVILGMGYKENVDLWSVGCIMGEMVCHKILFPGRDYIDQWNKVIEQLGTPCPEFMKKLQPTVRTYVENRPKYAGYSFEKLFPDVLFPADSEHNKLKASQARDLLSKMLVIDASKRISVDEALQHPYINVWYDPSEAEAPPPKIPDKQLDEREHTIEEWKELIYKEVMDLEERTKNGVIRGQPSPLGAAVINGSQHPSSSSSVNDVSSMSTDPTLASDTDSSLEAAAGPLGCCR
Mitogen-activated protein kinase 10, sequence (P53779 whole entry, the tested form may be a part): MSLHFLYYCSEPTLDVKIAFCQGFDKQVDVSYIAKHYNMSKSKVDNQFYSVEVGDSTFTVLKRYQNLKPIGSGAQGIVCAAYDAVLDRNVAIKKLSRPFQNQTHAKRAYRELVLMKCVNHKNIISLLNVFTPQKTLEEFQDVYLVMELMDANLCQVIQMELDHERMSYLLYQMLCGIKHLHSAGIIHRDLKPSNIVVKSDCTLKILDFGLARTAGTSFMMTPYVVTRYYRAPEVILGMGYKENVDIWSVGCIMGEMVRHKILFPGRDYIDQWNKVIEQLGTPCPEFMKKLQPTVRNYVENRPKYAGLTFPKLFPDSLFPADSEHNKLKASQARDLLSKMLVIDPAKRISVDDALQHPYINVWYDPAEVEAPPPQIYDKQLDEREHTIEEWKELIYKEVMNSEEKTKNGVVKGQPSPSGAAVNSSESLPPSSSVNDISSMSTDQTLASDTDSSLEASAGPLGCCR
Non-receptor tyrosine-protein kinase TYK2, sequence (P29597 whole entry, the tested form may be a part): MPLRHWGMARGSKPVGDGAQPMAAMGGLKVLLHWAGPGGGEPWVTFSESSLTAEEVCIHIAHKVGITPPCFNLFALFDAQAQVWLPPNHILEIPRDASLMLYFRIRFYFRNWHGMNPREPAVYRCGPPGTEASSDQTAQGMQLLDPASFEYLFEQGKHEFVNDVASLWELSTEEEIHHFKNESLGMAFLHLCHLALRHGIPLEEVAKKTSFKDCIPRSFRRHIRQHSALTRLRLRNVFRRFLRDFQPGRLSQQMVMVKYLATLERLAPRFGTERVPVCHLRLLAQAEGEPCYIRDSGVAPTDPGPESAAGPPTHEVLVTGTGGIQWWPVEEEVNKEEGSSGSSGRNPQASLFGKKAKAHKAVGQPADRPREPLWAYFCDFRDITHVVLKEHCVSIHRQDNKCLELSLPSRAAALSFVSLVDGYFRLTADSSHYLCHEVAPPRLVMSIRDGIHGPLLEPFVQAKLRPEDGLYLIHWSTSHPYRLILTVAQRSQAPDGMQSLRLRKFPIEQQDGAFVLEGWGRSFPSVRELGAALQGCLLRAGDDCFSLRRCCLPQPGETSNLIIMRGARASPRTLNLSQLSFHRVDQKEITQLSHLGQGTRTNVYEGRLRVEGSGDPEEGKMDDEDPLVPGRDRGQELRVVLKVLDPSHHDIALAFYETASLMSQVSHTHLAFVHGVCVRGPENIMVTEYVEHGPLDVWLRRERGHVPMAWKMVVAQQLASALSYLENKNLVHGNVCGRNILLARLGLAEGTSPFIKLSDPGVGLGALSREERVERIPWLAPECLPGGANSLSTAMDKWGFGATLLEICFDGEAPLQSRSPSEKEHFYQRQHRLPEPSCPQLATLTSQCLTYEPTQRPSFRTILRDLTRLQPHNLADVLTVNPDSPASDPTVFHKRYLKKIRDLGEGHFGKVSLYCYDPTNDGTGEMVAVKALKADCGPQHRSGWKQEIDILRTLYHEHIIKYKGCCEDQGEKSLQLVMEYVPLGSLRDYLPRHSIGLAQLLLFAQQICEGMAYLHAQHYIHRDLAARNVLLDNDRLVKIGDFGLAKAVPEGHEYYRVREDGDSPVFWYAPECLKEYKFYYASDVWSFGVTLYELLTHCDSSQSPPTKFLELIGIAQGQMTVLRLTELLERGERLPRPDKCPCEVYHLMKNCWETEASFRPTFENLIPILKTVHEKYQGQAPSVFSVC
Tyrosine-protein kinase JAK3 (Homo sapiens), sequence (P52333 whole entry, the tested form may be a part): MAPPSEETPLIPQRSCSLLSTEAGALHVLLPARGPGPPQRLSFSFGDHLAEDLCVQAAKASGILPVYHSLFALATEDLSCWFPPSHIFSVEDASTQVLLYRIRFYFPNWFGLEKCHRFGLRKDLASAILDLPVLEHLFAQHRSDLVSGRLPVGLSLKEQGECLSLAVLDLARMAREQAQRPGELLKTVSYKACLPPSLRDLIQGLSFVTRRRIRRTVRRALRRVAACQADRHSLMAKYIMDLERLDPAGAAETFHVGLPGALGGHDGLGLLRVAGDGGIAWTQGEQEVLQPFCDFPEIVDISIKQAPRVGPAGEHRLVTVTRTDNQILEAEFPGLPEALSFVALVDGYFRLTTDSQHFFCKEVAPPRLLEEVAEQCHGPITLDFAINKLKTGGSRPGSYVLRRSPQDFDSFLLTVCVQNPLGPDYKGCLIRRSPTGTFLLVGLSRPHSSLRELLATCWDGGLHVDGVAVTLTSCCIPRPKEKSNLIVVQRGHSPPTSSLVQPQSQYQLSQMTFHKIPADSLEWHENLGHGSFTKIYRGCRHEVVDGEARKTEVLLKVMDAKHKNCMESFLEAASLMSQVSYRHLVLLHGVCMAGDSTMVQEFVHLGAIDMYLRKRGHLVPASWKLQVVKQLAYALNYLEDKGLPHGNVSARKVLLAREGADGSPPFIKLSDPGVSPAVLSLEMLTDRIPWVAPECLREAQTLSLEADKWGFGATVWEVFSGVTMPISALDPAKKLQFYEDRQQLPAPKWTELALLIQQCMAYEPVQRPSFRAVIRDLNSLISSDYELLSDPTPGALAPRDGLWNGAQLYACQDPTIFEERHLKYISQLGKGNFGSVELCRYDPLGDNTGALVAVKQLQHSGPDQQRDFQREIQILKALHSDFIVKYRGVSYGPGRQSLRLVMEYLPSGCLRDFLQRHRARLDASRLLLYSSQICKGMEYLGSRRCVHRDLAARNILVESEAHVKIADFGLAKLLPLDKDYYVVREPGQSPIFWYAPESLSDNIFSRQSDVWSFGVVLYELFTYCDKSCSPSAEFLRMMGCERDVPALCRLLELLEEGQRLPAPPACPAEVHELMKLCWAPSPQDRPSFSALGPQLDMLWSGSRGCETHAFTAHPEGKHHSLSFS
Histone deacetylase 5 (Homo sapiens), sequence (Q9UQL6 whole entry, the tested form may be a part): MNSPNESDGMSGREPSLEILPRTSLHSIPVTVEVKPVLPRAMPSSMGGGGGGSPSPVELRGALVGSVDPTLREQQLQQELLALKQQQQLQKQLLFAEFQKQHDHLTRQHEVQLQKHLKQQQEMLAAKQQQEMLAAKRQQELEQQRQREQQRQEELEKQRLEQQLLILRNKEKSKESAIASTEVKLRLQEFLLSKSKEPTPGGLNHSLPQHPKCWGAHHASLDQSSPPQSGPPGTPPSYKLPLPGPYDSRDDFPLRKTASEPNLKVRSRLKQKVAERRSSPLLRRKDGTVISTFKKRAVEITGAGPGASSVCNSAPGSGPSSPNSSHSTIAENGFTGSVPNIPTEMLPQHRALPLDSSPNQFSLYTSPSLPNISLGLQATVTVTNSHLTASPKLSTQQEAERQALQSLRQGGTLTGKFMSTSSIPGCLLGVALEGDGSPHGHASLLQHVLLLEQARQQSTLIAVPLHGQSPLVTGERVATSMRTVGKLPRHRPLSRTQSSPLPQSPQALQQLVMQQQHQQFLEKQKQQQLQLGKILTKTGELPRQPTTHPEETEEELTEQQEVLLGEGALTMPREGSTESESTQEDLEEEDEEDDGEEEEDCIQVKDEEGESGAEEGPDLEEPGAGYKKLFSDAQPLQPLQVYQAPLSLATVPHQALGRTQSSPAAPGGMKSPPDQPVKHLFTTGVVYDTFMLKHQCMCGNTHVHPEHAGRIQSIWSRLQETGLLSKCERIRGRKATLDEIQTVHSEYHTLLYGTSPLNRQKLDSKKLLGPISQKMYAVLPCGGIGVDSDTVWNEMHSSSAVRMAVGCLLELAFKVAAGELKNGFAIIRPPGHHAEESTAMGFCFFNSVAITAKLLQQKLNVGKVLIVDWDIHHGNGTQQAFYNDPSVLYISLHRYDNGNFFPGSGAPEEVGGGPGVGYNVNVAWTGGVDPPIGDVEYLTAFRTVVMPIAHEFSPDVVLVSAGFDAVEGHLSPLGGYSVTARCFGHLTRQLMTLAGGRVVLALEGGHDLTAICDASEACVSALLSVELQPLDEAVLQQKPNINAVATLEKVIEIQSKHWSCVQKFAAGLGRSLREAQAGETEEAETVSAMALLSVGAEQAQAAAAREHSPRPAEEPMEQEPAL

Compound `O=C(CCCCCCOc1ccc2cc1COC/C=C/COCc1cccc(c1)-c1ccnc(n1)N2)NO` has an IC50 [1] of 1430 nM, an IC50 [2] of 1190 nM and an IC50 [3] of 1 to 10 µM. It also gave an Activity (MOLM-14 [4]) of 74.1%, an inhibition [5] of 8.6% and an IC50 (cells) of 940 nM. For the same compound, the IC50 [6] was 1090 nM, the IC50 [7] was 1 to 10 µM and the IC50 [8] was 1080 nM. It also gave an IC50 [9] of 9.57 µM, an IC50 [10] of 2110 nM and an Activity [11] of 26%. It also gave an Activity [12] of 4.9%, an Activity (MOLM-14 [13]) of 1.3% and an Activity (MOLM-14 [14]) of 34.3%. The Activity [15] was 7.9%, the Activity (MOLM-14 [16]) was 5% and the inhibition [17] was 16.1%. It also gave an Activity (MOLM-14 [18]) of 81.7%, an Activity (MOLM-14 [19]) of 29.9% and an Activity (MOLM-14 [20]) of 13.3%. The Activity (MOLM-14 [21]) was 12.7%, the CLint scaled at 3 µM [22] was 178 to 272 mL/min/kg and the half-life at 3 µM [23] was 17.3 to 26.3 min. It also gave a selectivity ratio [24] of 8.7.
